TAAR1 antag = human TAAR1 antagonism. Q96RJ0. CHO RD-HGA16 TAAR1, Fluo-8 calcium fluorescence, antagonist. inhibition, % at 3 µM. hit rate 1.5% among 360,000;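 active means inhibition above a per-plate cutoff, the mean inhibition of test compounds on that plate plus 3 SD, cut at about 49% in these data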;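 further: 0% = DMSO plus EC80 beta-PEA response and 100% = DMSO alone without agonist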
Target sequence (Q96RJ0 whole entry, looked up): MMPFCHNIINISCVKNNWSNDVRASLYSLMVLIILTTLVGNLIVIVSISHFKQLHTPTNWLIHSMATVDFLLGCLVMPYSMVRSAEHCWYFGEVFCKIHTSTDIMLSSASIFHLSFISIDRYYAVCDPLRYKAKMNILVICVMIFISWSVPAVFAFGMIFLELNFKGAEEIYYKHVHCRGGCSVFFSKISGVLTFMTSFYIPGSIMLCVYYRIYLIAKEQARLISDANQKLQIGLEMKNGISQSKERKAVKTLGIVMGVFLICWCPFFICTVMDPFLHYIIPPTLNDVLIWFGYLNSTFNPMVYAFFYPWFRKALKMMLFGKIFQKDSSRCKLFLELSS
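Test system: RD-HGA16 CHO cells with stable hTAAR1 and Gα16 / Probe or stimulus: EC80 β-phenethylamine stimulus / Times: seeding 17-24 h prior, 75-min 37 °C, 30-min RT dye loading / Detection: Fluo-8 calcium-sensitive fluorescence / Read-out basis: % inhibition scaled between DMSO and EC80 PEA controls / Repeats: singlicate, one well per test compound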
CHO parental Ca = counter-screen: ATP calcium response change in parental CHO cells; hit rate 0.63% among 330,000; parental CHO-K1, ATP-induced calcium, Fluo-8 fluorescence; inhibition, % at 5.6 µM;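 active means inhibition above that plate's mean sample inhibition plus 3 SD, cut at about 26% in these data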;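 further: 0% = ATP-challenged DMSO wells and 100% = DMSO wells without ATP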
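Test system: untransfected parental CHO cell line. Compound: one dose, 5.6 µM nominal. Detection: intracellular calcium via Fluo-8 no-wash fluorescent dye. Measure: % inhibition. Benchmarks: ATP-challenged DMSO wells low, unchallenged DMSO wells high.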
OX1R antag-1 = blocks the human orexin 1 receptor | O43613 | OX1R-expressing cells, FRET antagonist read-out | inhibition, % at 6.6 µM | hit rate 1.8% among 330,000 | AID 485270; in the data active means inhibition mostly above about 38%, no sharp cut-off; inactive means mostly below about 40%;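 further: 0% = agonist challenge alone and 100% = reference antagonist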
OX1R antag-2 = human HCRTR1 antagonism; O43613; CHO/OX1R cells, Fluo-8 calcium fluorescence, orexin A; inhibition, % at 5 µM; hit rate 0.43% among 330,000; AID 434989;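 active means inhibition above its plate's threshold, mean inhibition of all tested compounds on the plate plus 3 SD, cut at about 37% in these data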;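 further: 0% = orexin A challenge wells and 100% = SB-334867-A antagonist wells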
TAAR1 agonist = agonists of human TAAR1; Q96RJ0; CHO RD-HGA16 TAAR1, Fluo-8 calcium fluorescence; vehicle wells 0%, saturating PEA agonist 100%; activation, % at 3 µM; hit rate 0.99% among 360,000;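 active means activation above the mean activation of all test compounds in the run plus 3 SD, cut at about 38% in these data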
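System: CHO-derived RD-HGA16 cells with stable Gα16 and human TAAR1. Times: 17-24 h plating, Fluo-8 75 min 37 °C, 30 min RT. Measured by: calcium-sensitive Fluo-8 signal, excitation 470-495, emission 515-575 nm. Read-out basis: % activation relative to PEA EC100 response. Control set: DMSO and PEA EC100. Repeats: no replicates (n 1).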
Starred values were filed as active, the others as inactive; . = not tested or not shown. An excerpt weighted towards active compounds, which were near 4% of everything screened.

SMILES	TAAR1 antag	CHO parental Ca	OX1R antag-1	OX1R antag-2	TAAR1 agonist
COC(=O)c1cc(C(=O)NNC(=O)c2ccc3c(c2)OCO3)cc([N+](=O)[O-])c1	-8.9	-11.5	54.2*	-21.6	0.2
COCC(=O)N(Cc1cc2cc(OC)ccc2[nH]c1=O)c1ccc(C)cc1	-17.9	-15.9	15.3	-16.0	6.1
c1ccc2c(Nc3nc(N4CCOCC4)c4ccccc4n3)cccc2c1	9.2	-18.9	10.3	-25.3	10.2
Cc1cc(C)c(S(=O)(=O)NC(C)C)c(C)c1-n1cnnn1	-9.4	-8.6	19.6	-16.7	2.8
O=C1NC(=Nc2ccc3ccccc3c2)S/C1=C/c1ccco1	-8.4	-13.5	42.4*	5.4	0.2
C/C=C/c1ccc(OCC(O)CNCC(c2ccc(OC)cc2)N(C)C)c(OC)c1 (stereo not given)	1.0	-13.0	8.4	-31.8	-2.5
O=C(O)c1ccccc1-c1ccc([N+](=O)[O-])cc1Cl	-24.1	.	.	.	3.4
O=c1cc(-c2ccccc2)c2cc(Cl)c(O)c(CN3CCOCC3)c2o1	-5.6	-4.1	65.1*	-3.7	6.3
COc1ccc(-n2nc(C(=O)NCC(=O)NCCc3ccc(OC)c(OC)c3)c3ccccc3c2=O)cc1	37.9	-37.9	3.3	-42.4	20.2
[O-][N+]1=c2ccc(Nc3ccccc3)cc2=NC12CCCCC2	3.3	-18.9	46.7*	-9.5	6.1
CCOC(=O)C1CCN(c2cc3c(cc2NC(=O)c2ccccc2Cl)n(C)c(=O)n3C)CC1	55.8*	-17.7	6.2	-22.4	4.4
Cc1nn(C(C)(C)C)c(OC(=O)c2ccc(Br)o2)c1Sc1ccccc1	23.0	-24.3	37.6*	-18.7	9.1
Cc1ccc(C(=O)NC2CC2)cc1S(=O)(=O)N1CCOCC1	3.2	-2.1	4.0	-4.8	7.5
Nc1[nH]c(C(=O)c2ccc(Br)cc2)c(-c2ccc3ccccc3c2)c1C(=O)NCCc1c[nH]c2ccccc12	0.4	.	.	.	0.7
COc1ccccc1CNc1nc(Nc2cccc(-c3cnco3)c2)c2sccc2n1	75.9*	.	.	.	1.9
CCCCNc1c(-c2ccc(OC)c(Sc3ccc(OC)cc3)c2)nc2ccccn12	.	45.1*	48.0	40.9	.
CCOC(=O)c1c(C)[nH]c(C)c1C(=O)COc1ncnc2cc([N+](=O)[O-])ccc12	18.3	-19.5	75.5*	-40.4	7.1
Cc1cccc(-n2ncc3c2CCCC3NC(=O)c2ccc[n+]([O-])c2)c1C (stereo not given)	-7.1	-6.8	5.4	-16.6	1.1
CCCCNC(=O)C(=O)Nc1ccc2c(c1)N(S(=O)(=O)c1cccs1)CCC2	-5.0	.	.	.	0.6
Cn1nccc1C(=O)NC1CCCc2c1cnn2-c1ccc(C(C)(C)C)cc1 (stereo not given)	-0.7	55.6*	48.7*	22.2	2.2
O=C(CSc1nc(C2CC2)nc2ccccc12)Nc1ccccc1	-0.1	-14.4	25.7	-8.4	-3.8
COCCN1C(=O)[C@H]2C[C@@]13O[C@H](c1ccccn1)N=C3CC1c3ccccc3C[C@@]12C (stereo not given in full)	-16.0	.	.	.	0.7
C#CCSc1nnc(C)c(C)n1	2.0	-3.2	25.4	-17.7	12.6
CCOC(=O)CSc1nc2ccc(NC(=O)CSc3nnnn3Cc3ccccc3)cc2s1	52.6*	5.3	12.4	7.4	11.3
Cc1cccc(NS(=O)(=O)c2ccc3c(c2)Cc2cc(S(=O)(=O)Nc4cccc(C)c4C)ccc2-3)c1C	-16.0	0.3	16.2	-9.4	0.6
SMILES	TAAR1 antag	CHO parental Ca	OX1R antag-1	OX1R antag-2	TAAR1 agonist
CN(C)S(=O)(=O)N1CCN(CC(O)COc2ccc3cc(Br)ccc3c2)CC1 (stereo not given)	14.6	40.0*	8.2	11.0	16.6
CC(C)(C)c1ccc(C(=O)NC(=S)Nc2nc3c(s2)CCCC3)cc1	-1.1	-4.7	24.3	-8.3	3.1
COc1ccc(-c2cc(C3CCN(c4cc(Cl)nc(N)n4)CC3)[nH]n2)cc1	30.7	-0.6	10.1	-3.6	42.7*
CC1CCCC(NC(=S)Nc2ccc(SC(F)F)cc2)C1C (stereo not given)	33.5	47.6*	35.0	60.0*	13.5
COc1cc(C(=O)NCCNc2nc3cc(C)ccc3cc2C#N)cc(OC)c1OC	-0.3	-16.9	54.5*	-15.9	3.7
O=C(O/C(=C/c1ccccc1)C(F)(F)F)c1ccccc1	-8.2	.	.	.	0.0
Cc1ccc(C(=O)Nc2cccc3cccnc23)cc1C	-30.8	-21.4	68.5*	35.1	3.1
c1ccc(CNc2c3ccccc3nc3ccccc23)cc1	17.8	-8.0	4.5	-23.4	-0.4
c1ccc(CSc2nnc(-c3ccco3)n2Cc2ccco2)cc1	-2.5	-22.4	33.1	11.1	10.1
CCOC(=O)C1CCCN(Cc2nc3ccc([N+](=O)[O-])cc3c(=O)n2-c2ccc(OC)cc2OC)C1 (stereo not given)	69.2*	-9.6	48.0	-12.0	46.3*
CCOC(=O)C1CCCN(C(=O)c2cccc(S(=O)(=O)N(C)c3ccc(C)cc3)c2)C1 (stereo not given)	12.0	-11.3	57.7*	31.4	15.4
CCC1(c2ccccc2)NC(=O)N(CC(=O)Nc2cc(S(=O)(=O)N3CCCCCC3)ccc2OC)C1=O (stereo not given)	69.7*	26.8	28.8	17.9	15.3
O=[N+]([O-])c1c(Nc2ccccc2O)ccc2nonc12	-0.4	2.0	58.5*	-20.2	1.3
O=C1CC(c2ccccc2)CC(O)=C1C=NCc1ccccc1 (stereo not given)	-15.5	-20.7	10.1	-10.9	-0.7
Cc1ccc(SC(C)C(=O)Nc2ccc(S(=O)(=O)N3CCOCC3)cc2)cc1 (stereo not given)	21.6	-9.1	6.8	-18.4	38.5*
Cc1ccccc1CSc1nnc(-c2cccs2)n1Cc1ccco1	19.7	-37.0	69.3*	7.5	11.8
COc1cccc(S(=O)(=O)NCc2ccc(C(=O)Nc3ccc(Cl)cc3)cc2)c1	10.3	-6.2	10.1	-1.2	1.5
O=c1ccc2c(-c3ccccc3)c3ccc(O)cc3oc-2c1	105.3*	101.4*	18.6	106.6*	673.3*
CC1CCC(NC(=O)COC(=O)CSc2ccc(C(N)=O)cc2[N+](=O)[O-])CC1 (stereo not given)	-8.1	0.7	50.6	-12.6	-0.9
CC(C)CNc1cccc2c1S(=O)(=O)N[C@@H](Cc1ccccc1)CO2	-8.7	.	.	.	-0.9
COc1cc(C(=S)N2CCOCC2)cc(Br)c1OS(=O)(=O)c1ccccc1	26.3	5.3	34.8*	17.6	3.1
Cc1cc2c(c(=O)o1)[C@@]1(C(=O)N(C)c3ccccc31)C1=C(CC3(CCCCC3)OC1=O)O2	4.6	.	.	.	0.6
O=C(NNC(=O)c1ccccc1Cl)c1csc(N2CCOCC2)n1	-11.9	-1.9	16.0	-13.7	4.8
Cc1ccc(NC(=O)c2ccc(S(=O)(=O)N3CCOCC3)cc2)cc1	5.0	-1.8	8.5	-15.7	-2.6
CCC(C)NC(=O)COC(=O)c1cccnc1Nc1ccccc1F (stereo not given)	8.6	-15.7	61.5*	-5.6	-0.3

Screening results as filed in PubChem BioAssay.
